The text below walks through data of ChEMBL document CHEMBL4311941, “Development of Multifunctional Histone Deacetylase 6 Degraders with Potent Antimyeloma Activity” (J Med Chem, 2019).

Calls of active or inactive are those of the source. No cut-off for these calls is given here.

What is called EC50 is the midpoint of the concentration-response curve. As a reminder, the DC50 is the concentration giving 50% degradation.

Assay [1] relates to MM1.S. Kind of assay: Antiproliferative activity against human MM1S cells assessed as reduction in cell viability at 1 uM measured after 72 hrs by resazurin dye based assay. The class given is functional.
Assay [2] deals with MM1.S. Kind of assay: Antiproliferative activity against human MM1S cells assessed as reduction in cell viability measured after 72 hrs by resazurin dye based assay. The class given is functional. In outline: (§1)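 MM1S cells seeded at 1 × 10^4 per well, left overnight, then given compound or DMSO vehicle (added as 5× dosing medium) for 72 h at 37 °C, 5% CO2. Resazurin added (10× solution, 1 mg/mL), then incubated overnight at 37 °C. OD read at 570 and 600 nm. Viability is relative to vehicle, n = 3. Curves fitted as [inhibitor] vs response (three parameters); test range 0.3 nM–3 μM.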
(The colour change of resazurin is a common sign of viable cells or microbes.)

Assay [3] deals with MM1.S. Nature of the assay: Antiproliferative activity against human MM1S cells assessed as reduction in cell viability measured after 72 hrs by resazurin dye based assay relative to control. Type of assay: functional. In outline:
as §1

In assay [4] the target is T1, Protein cereblon/Protein deacetylase HDAC6 (Homo sapiens, UniProt Q9UBN7+Q96SW2). Kind of assay: Protac activity at CRBN/HDAC6 in human MM1S cells assessed as HDAC6 degradation at 100 nM measured after 6 hrs by Western blot analysis. The class given is cell-based.
Target sequence in this assay (Q96SW2 whole entry, looked up): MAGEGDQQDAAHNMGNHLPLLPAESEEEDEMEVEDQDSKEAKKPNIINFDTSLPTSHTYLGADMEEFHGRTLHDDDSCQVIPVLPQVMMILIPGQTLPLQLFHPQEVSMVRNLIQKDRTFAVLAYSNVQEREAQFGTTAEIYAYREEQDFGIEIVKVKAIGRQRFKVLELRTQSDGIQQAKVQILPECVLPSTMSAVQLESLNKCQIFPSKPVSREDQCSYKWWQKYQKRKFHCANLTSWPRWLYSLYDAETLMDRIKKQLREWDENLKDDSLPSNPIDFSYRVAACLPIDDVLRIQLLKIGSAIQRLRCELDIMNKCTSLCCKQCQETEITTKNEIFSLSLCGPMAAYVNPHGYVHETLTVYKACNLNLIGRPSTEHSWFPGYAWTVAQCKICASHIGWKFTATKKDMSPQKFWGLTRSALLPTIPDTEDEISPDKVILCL
Target sequence in this assay (Q9UBN7 whole entry, looked up): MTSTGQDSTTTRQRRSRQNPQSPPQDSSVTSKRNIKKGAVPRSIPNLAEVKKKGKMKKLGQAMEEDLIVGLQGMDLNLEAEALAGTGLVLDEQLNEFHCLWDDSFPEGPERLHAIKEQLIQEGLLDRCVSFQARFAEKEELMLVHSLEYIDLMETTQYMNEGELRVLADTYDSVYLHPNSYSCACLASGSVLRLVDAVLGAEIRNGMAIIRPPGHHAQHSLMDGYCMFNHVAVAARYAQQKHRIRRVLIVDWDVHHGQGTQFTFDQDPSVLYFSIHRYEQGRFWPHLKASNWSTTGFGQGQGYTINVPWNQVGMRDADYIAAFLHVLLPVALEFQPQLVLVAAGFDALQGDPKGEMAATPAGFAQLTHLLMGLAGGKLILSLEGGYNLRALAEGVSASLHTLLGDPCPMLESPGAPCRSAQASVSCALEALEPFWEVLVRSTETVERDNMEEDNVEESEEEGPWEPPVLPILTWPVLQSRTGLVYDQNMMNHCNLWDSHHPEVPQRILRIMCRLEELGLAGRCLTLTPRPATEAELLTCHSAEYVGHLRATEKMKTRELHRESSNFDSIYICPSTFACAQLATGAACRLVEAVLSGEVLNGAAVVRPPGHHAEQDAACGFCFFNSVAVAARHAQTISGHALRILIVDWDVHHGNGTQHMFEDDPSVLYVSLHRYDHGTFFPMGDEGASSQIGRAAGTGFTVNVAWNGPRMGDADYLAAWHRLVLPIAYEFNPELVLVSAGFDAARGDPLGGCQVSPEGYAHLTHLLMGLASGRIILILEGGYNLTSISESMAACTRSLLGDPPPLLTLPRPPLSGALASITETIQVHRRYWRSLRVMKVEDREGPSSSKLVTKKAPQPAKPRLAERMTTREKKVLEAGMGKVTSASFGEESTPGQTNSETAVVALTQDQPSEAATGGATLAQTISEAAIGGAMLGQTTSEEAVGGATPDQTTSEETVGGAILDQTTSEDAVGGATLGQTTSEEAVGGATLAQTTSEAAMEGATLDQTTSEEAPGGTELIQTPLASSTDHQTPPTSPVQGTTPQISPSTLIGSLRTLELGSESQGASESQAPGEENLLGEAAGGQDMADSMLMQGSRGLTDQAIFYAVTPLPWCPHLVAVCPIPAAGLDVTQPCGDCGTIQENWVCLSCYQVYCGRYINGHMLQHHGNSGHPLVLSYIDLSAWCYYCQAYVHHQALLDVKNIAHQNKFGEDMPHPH
For assay [5], the target named is T1, Protein cereblon/Protein deacetylase HDAC6. Kind of assay: Protac activity at CRBN/HDAC6 in human MM1S cells assessed as HDAC6 degradation at 10 to 100 nM measured after 6 hrs by Western blot analysis. Type of assay: cell-based. In general terms: In western blotting, separated proteins are transferred to a membrane and probed.
Target sequence in this assay (Q96SW2 whole entry, looked up): as the sequence (Q96SW2 whole entry, looked up) above
Target sequence in this assay (Q9UBN7 whole entry, looked up): as the sequence (Q9UBN7 whole entry, looked up) above
The target is the same in assay [6]. Kind of assay: Protac activity at CRBN/HDAC6 in human MM1S cells assessed as HDAC6 degradation measured after 6 hrs by ELISA relative to control. Type of assay: cell-based. Put shortly: (§2)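 In-cell ELISA: MM1S cells (5 × 10^4 per well) seeded overnight, treated 6 h (dosed as 5× medium; 0.1 nM–1 μM or 10/100 nM). Fixed in 8% formaldehyde/TBS, permeabilized with 0.1% Triton X, peroxidase quenched with 1% H2O2, blocked in 5% BSA. Anti-HDAC6 rabbit mAb (1:1000, 2 h) then HRP secondary; TMB read as OD450 − OD570. Background wells lacked primary antibody. Signal normalized to Janus Green and to DMSO wells, n = 3. DC50/Dmax from three-parameter fit.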
For orientation: ELISA stands for enzyme-linked immunosorbent assay.
Target sequence in this assay (Q96SW2 whole entry, looked up): as the sequence (Q96SW2 whole entry, looked up) above
Target sequence in this assay (Q9UBN7 whole entry, looked up): as the sequence (Q9UBN7 whole entry, looked up) above

Assay [7] shares this target. Kind of assay: Protac activity at CRBN/HDAC6 in human MM1S cells assessed as HDAC6 degradation measured after 6 hrs by ELISA. Type of assay: cell-based. In outline:
as §2
Target sequence in this assay (Q9UBN7 whole entry): as the sequence (Q9UBN7 whole entry, looked up) above
Target sequence in this assay (Q96SW2 whole entry): as the sequence (Q96SW2 whole entry, looked up) above

Assay [8] has the same target. Kind of assay: Protac activity at CRBN/HDAC6 in human HepG2 cells assessed as HDAC6 degradation up to 1 uM incubated for 6 hrs by Western blot analysis. Type of assay: cell-based.
Target sequence in this assay (Q96SW2 whole entry, looked up): as above
Target sequence in this assay (Q9UBN7 whole entry, looked up): as the sequence (Q9UBN7 whole entry, looked up) above

Regarding `CCCCN(Cc1ccc(C(=O)OC)cc1)C(=O)Nc1ccc(OCCCCCn2cc(CNc3cccc4c3C(=O)N(C3CCC(=O)NC3=O)C4=O)nn2)cc1` (configuration not stated), in the assay on MM1.S [1], the outcome was Active. Further, in the assay on MM1.S [2], the EC50 amounted to 17.7 nM. The Imax in the assay with MM1.S [3] was 44%. Moreover, in assay [4], the outcome was inactive.
As to `CCCCN(Cc1ccc(C(=O)NO)cc1)C(=O)Nc1ccc(OCCCCn2cc(CCNc3cccc4c3C(=O)N(C3CCC(=O)NC3=O)C4=O)nn2)cc1` (configuration not stated), the result in assay [5] was Active.
Regarding `CCCCN(Cc1ccc(C(=O)NO)cc1)C(=O)Nc1ccc(OCCn2cc(CCCNc3cccc4c3C(=O)N(C3CCC(=O)NC3=O)C4=O)nn2)cc1` (configuration not stated), the %max in assay [6] stood at 86.3%. In addition, in assay [5], the result was Active. Further, the DC50 in assay [7] came to 2.54 nM.
For the compound `CCCCN(Cc1ccc(C(=O)NO)cc1)C(=O)Nc1ccc(OCCCn2cc(CCCNc3ccc4c(c3)C(=O)N(C3CCC(=O)NC3=O)C4=O)nn2)cc1` (configuration not stated), the result in assay [5] was Active.
In the case of `CCCCN(Cc1ccc(C(=O)NO)cc1)C(=O)Nc1ccc(OCCCCn2cc(CNc3ccc4c(c3)C(=O)N(C3CCC(=O)NC3=O)C4=O)nn2)cc1` (configuration not stated), the outcome in assay [8] and in assay [5] was Active.
For the compound `Nc1cccc2c1C(=O)N(C1CCC(=O)NC1=O)C2=O` (configuration not stated), the outcome in the assay with MM1.S [1] was Active.
As for `CCCCN(Cc1ccc(C(=O)NO)cc1)C(=O)Nc1ccc(OCCCCCn2cc(CNc3cccc4c3C(=O)N(C3CCC(=O)N(C)C3=O)C4=O)nn2)cc1` (configuration not stated), the result (with MM1.S [1]; in assay [4]) was inactive.
With `CCCCN(Cc1ccc(C(=O)NO)cc1)C(=O)Nc1ccc(OCCn2cc(CNc3cccc4c3C(=O)N(C3CCC(=O)NC3=O)C4=O)nn2)cc1` (configuration not stated), the %max in assay [6] stood at 88%. In addition, the DC50 in assay [7] was 3.41 nM.
With `O=C(CCCCCCC(=O)N/N=C/c1ccc(OCCOCCOCCn2cc(CNc3cccc4c3C(=O)N(C3CCC(=O)NC3=O)C4=O)nn2)cc1)NO` (configuration not stated), the result (in the assay with MM1.S [1]; in assay [5]) was Active. Also, the %max in assay [6] was 84.1%. Further, the DC50 in assay [7] was determined as 9.12 nM.
As for `CCCCN(Cc1ccc(C(=O)NO)cc1)C(=O)Nc1ccc(OCCCCCn2cc(CNc3ccc4c(c3)C(=O)N(C3CCC(=O)NC3=O)C4=O)nn2)cc1` (configuration not stated), in assay [5], the outcome was Active.
`CCCCN(Cc1ccc(C(=O)NO)cc1)C(=O)Nc1ccccc1`: in the assay with MM1.S [1], the result was inactive.
